Data as given in article PMC3235361 (Biochemistry, 2011).

Tests used:
[1] = tested on: differentiated PC-12 cells; test: Neuroprotection against Aβ42, MTT assay, differentiated PC-12 cells; type: cell-based; details: both isomers to a similar extent, data not shown
[2] = tested on: rat primary cortical or hippocampal neurons; test: Toxicity compared with WT Aβ across MTT and LDH assays, rat primary neurons; type: cell-based; details: 10 μM, 48 h
In short: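 E18 rat cortical or hippocampal neurons on poly-D-lysine in DMEM/10% FBS; 5 μM cytosine arabinoside from 24 h; treated at day 6. HFIP-treated peptide films dissolved in 60 mM NaOH, diluted in medium (final NaOH ≤6 mM), sonicated; 10 μM final, 48 h. MTT: 4 h at 37°C, stop overnight, OD; 3 experiments. LDH release: 6 experiments. 6 wells/point; normalized to NaOH-medium control; ANOVA/Tukey.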

Molecule | protection against Aβ-induced toxicity, MTT (in words) [1] | toxicity compared with the WT Aβ form (in words) [2]
CC(=O)N[C@H](CC[S+](C)[O-])C(=O)O (stereo partly drawn) [Ac-D-Met(O)] | significantly protected | –
CC(=O)N[C@@H](CC[S+](C)[O-])C(=O)O (stereo partly drawn) [Ac-L-Met(O)] | significantly protected | –
[Met(O)^35]Aβ42 [Aβ42-Met(O)] | – | significantly less toxic
